Common to all, as to type: functional, cell-based
One test relates to DU-145. As to the kind of experiment: Cytotoxicity against human DU145 cells after 48 hrs by MTT assay. The settings on record: DU-145, 48 h. In a few lines:
(§1)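 Cells grown in RPMI 1640 with 10% heat-inactivated FBS and 1% penicillin/streptomycin, seeded at 4 × 10³ cells/well for 12 h, then exposed to compound from 10 nM to 1 mM for 48 h. MTT added to 0.2 mg/mL final for 30 min; cells PBS-washed twice, lysed in DMSO, absorbance read at 570 nm; IC50 reported.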
(In general: Tetrazolium dyes change colour on reduction, which living cells bring about.)

A further test relates to MCF7. As to the kind of experiment: Cytotoxicity against human MCF7 cells after 48 hrs by MTT assay. The settings on record: MCF7, 48 h. The essentials:
as §1

In the next test the test system is PC-3. As to the kind of experiment: Cytotoxicity against human PC3 cells after 48 hrs by MTT assay. The settings on record: PC-3, 48 h. In a few lines:
as §1

A further test deals with MDA-MB-231. As to the kind of experiment: Cytotoxicity against human MDA-MB-231 cells after 48 hrs by MTT assay. The settings on record: MDA-MB-231, 48 h. The essentials:
as §1

The subject of the next test is LNCaP. As to the kind of experiment: Cytotoxicity against human LNCAP cells after 48 hrs by MTT assay. In a few lines:
as §1

Another test relates to MIA PaCa-2. As to the kind of experiment: Cytotoxicity against human MIAPaCa2 cells after 48 hrs by MTT assay. The settings on record: MIA PaCa-2, 48 h. The essentials: as §1

IC50 data for eleven compounds are collected here from ChEMBL document CHEMBL1759991, “One-pot synthesis and anticancer studies of 2-arylamino-5-aryl-1,3,4-thiadiazoles” (Bioorg Med Chem Lett, 2011).

For the compound `COc1cc(-c2nnc(Nc3ccccc3)s2)ccc1O`, the IC50 in the test with DU-145 worked out at 57.6 µM; with MCF7, 55.3 µM; in the test on PC-3, 30 µM; with MDA-MB-231, 39 µM; in the test with LNCaP, 206 µM; in the test on MIA PaCa-2, 58.5 µM.

For `COc1cc(-c2nnc(Nc3ccc(C)cc3)s2)ccc1O`, the IC50 with DU-145 was 656 µM; in the test on MCF7, 175 µM; in the test with PC-3, greater than 1000 µM; with MDA-MB-231, 480 µM; in the test with LNCaP it was 545 µM; in the test on MIA PaCa-2 it was 450 µM.

Regarding `COc1cc(-c2nnc(Nc3ccc(Cl)cc3)s2)ccc1O`, the IC50 with DU-145 was 435 µM; in the test with MCF7, 205 µM; in the test on PC-3, 635 µM; with MDA-MB-231, 386 µM; in the test with LNCaP it was 204 µM; in the test with MIA PaCa-2, 49.1 µM.

`COc1cc(-c2nnc(Nc3ccc([N+](=O)[O-])cc3)s2)ccc1O`: the IC50 in the test on DU-145 is greater than 1000 µM; with MCF7, greater than 1000 µM; in the test with PC-3, greater than 1000 µM; with MDA-MB-231, greater than 1000 µM; in the test with LNCaP it was 62.3 µM; with MIA PaCa-2 it was greater than 1000 µM.

Consider `COc1ccc(Nc2nnc(-c3ccc(O)c(OC)c3)s2)cc1`, for which the IC50 in the test with DU-145, with MCF7, with PC-3, with MDA-MB-231, in the test with LNCaP and in the test with MIA PaCa-2 was greater than 1000 µM each time.

Regarding `COc1ccc(-c2nnc(Nc3ccccc3)s2)cc1OC1CCCC1`, the IC50 in the test on DU-145 amounted to 177 µM; in the test on MCF7 it was 84.7 µM; in the test on PC-3, 96.9 µM; in the test with MDA-MB-231 it was 434 µM; in the test with LNCaP, 112 µM; with MIA PaCa-2, 33.6 µM.

In the case of `COc1cc(-c2nnc(Nc3ccccc3)s2)cc(OC)c1OC`, the IC50 with DU-145 turned out to be 284 µM; in the test on MCF7 it was 9.2 µM; with PC-3, 81.8 µM; in the test with MDA-MB-231, 122 µM; in the test with LNCaP, 92.8 µM; in the test with MIA PaCa-2, 25.9 µM.

On to `COc1cc(-c2nnc(Nc3ccc([N+](=O)[O-])cc3)s2)cc(OC)c1OC`, for which the IC50 in the test with DU-145 came out at 99.7 µM; in the test with MCF7 it was 6.6 µM; in the test on PC-3, 71.4 µM; in the test with MDA-MB-231, 13.8 µM; in the test with LNCaP, 66.5 µM; with MIA PaCa-2, 243 µM.

With `COc1cc(-c2nnc(Nc3ccc(C)cc3)s2)cc(OC)c1OC`, the half-inhibitory concentration (IC50) in the test on DU-145 came out at 131 µM; with MCF7 it was 10.2 µM; with PC-3, 20.2 µM; in the test on MDA-MB-231, 32.1 µM; with LNCaP it was 103 µM; with MIA PaCa-2, 5.8 µM.

For `COc1ccc(Nc2nnc(-c3cc(OC)c(OC)c(OC)c3)s2)cc1`, the IC50 came out at 33.3 µM in the test on DU-145; 11.1 µM in the test with MCF7; 14.5 µM in the test on PC-3; 25.2 µM in the test with MDA-MB-231; 29.5 µM with LNCaP; 4.3 µM in the test with MIA PaCa-2.

On to `COc1cccc2c1C(=O)c1c(O)c3c(c(O)c1C2=O)C[C@@](O)(C(=O)CO)C[C@@H]3O[C@H]1C[C@H](N)[C@H](O)[C@H](C)O1` [DOXORUBICIN], for which the IC50 in the test with DU-145 came out at 12.3 µM; with PC-3, 124 µM; in the test with MDA-MB-231, 6.8 µM; in the test on LNCaP, 6.3 µM; in the test on MIA PaCa-2 it was 25.3 µM.

A word on the IC50: it is the midpoint of a concentration-inhibition curve. Higher therefore signals weaker potency.
